We go through 42 molecules from ChEMBL document CHEMBL1275331, “Discovery of a novel 5-HT(3) antagonist/5-HT(1A) agonist 3-amino-5,6,7,8-tetrahydro-2-{4-[4-(quinolin-2-yl)piperazin-1-yl]butyl}quinazolin-4(3H)-one (TZB-30878) as an orally bioavailable agent for irritable bowel syndrome” (J Med Chem, 2010).

Each structure is given as a SMILES string.

Assay [1] concerns the target T1, 5-hydroxytryptamine receptor 3A (Homo sapiens, UniProt P46098).
T1 sequence (P46098 whole entry): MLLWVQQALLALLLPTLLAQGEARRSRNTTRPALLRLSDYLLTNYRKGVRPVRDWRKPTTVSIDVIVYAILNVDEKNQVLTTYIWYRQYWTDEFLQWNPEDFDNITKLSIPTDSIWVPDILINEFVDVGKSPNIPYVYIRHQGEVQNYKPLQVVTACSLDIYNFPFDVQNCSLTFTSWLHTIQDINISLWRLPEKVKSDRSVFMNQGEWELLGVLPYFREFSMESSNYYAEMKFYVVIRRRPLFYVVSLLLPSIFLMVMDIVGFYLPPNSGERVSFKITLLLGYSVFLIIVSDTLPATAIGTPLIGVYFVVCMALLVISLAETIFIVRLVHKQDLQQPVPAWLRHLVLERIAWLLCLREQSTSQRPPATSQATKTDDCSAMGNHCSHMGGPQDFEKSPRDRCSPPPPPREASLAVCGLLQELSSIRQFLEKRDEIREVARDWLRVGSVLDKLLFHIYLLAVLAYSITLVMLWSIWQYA
The assay is described as follows: Displacement of [3H]BRL-43694 from human 5HT3 receptor expressed in HEK293 cells by liquid scintillation counting. The format is cell-based. The gist of the method: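 HEK-293 membranes expressing human 5-HT3 were incubated with 0.5 nmol/L [3H]BRL-43694 (final) for 60 min at 25 °C. Buffer: 50 mM Tris-HCl, 5 mM MgCl2, 1 mM EDTA, pH 7.5. Compound came from 270 μmol/L DMSO stock, diluted in buffer. Filtration was through GF/B presoaked in 0.5% polyethyleneimine, with two cold Tris washes. Run in duplicate or triplicate; percent inhibition calculated.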
(Displacement assays read how much labelled ligand stays bound in the presence of the test substance.)

Assay [2] concerns the target T2, 5-hydroxytryptamine receptor 1A (Homo sapiens, UniProt P08908).
T2 sequence (P08908 whole entry): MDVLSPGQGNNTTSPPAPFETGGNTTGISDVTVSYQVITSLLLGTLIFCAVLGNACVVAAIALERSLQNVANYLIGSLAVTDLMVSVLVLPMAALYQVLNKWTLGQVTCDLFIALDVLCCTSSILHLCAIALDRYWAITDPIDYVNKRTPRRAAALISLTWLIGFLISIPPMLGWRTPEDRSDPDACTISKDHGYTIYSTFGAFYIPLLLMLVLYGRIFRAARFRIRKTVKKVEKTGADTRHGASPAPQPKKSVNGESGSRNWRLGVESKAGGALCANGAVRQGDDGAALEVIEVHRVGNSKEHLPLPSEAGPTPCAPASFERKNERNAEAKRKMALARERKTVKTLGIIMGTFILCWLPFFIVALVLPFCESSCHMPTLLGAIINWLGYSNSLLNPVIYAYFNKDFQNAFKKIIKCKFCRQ
Kind of assay: Displacement of [3H]8-OH-DPAT from human 5HT1A receptor expressed in CHO cells by liquid scintillation counting. The format is cell-based. The gist of the method: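 CHO-cell membranes with human 5-HT1A were incubated with 0.25 nmol/L [3H]8-OH-DPAT (final) for 60 min at 27 °C. Buffer: 50 mM Tris-HCl, 10 mM MgSO4, 0.5 mM EDTA, 0.1% ascorbic acid, pH 7.4. Compound came from 270 μmol/L DMSO stock, diluted in buffer. Filtration was through GF/C presoaked in 0.3% polyethyleneimine, with two cold Tris washes. Run in duplicate or triplicate; percent inhibition of binding calculated.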

On to `Nn1c(CCCCN2CCN(c3ccc4cc(O)ccc4n3)CC2)nc2c(c1=O)CCCC2`, for which the half-maximal inhibitory concentration (IC50) in assay [1] was more than 100 nM; in assay [2] it was 59.3 nM.

`Nn1c(SCCCN2CCN(c3ccc4ccccc4n3)CC2)nc2ncccc2c1=O`: the results for the IC50 in assay [1] and in assay [2] were 64.8 nM and less than 1 nM, respectively.

In the case of `Nn1c(SCCCN2CCN(c3ccc4ccccc4n3)CC2)nc2cccnc2c1=O`, the IC50 in assay [1] is 61 nM; in assay [2], less than 1 nM.

Take `Cc1sc2nc(SCCCN3CCN(c4nc5ccccc5nc4-c4ccccc4)CC3)n(N)c(=O)c2c1C`: the half-inhibitory concentration (IC50) in assay [1] and in assay [2] was more than 100 nM each time.

As for `O=c1[nH]c(SCCCN2CCN(c3ccc4ccccc4n3)CC2)nc2sc3c(c12)CCCC3`, the half-maximal inhibitory concentration (IC50) is 44.2 nM in assay [1] and more than 100 nM in assay [2].

On to `Nn1c(CCCCN2CCN(c3ccc4ccccc4n3)CC2)nc2cccc(F)c2c1=O`, for which the half-maximal inhibitory concentration (IC50) in assay [1] is 50.6 nM; in assay [2] it was less than 10 nM.

For `Cc1sc2nc(SCCCN3CCN(c4cc(C)c5ccccc5n4)CC3)n(N)c(=O)c2c1C`, the IC50 in assay [1] turned out to be 50.5 nM; in assay [2], 4.3 nM.

In the case of `Nn1c(CCCCN2CCN(c3ccc4ccccc4n3)CC2)nc2c(c1=O)CCC2`, the figures for the IC50 in assay [1] and in assay [2] were 62.1 nM and less than 1 nM, respectively.

As to `Cc1sc2nc(CCCCN3CCN(c4ccc5ccccc5n4)CC3)n(N)c(=O)c2c1C`, the IC50 in assay [1] is 26.7 nM; in assay [2], less than 10 nM.

Turning to `Nn1c(CN2CCN(c3ccc4ccccc4n3)CC2)nc2c(c1=O)CCCC2`, the half-maximal inhibitory concentration (IC50) in assay [1] was 86.6 nM; in assay [2] it was more than 100 nM.

With `Nn1c(CCCCN2CCN(c3ccc4ccccc4n3)CC2)nc2c(c1=O)CCCCC2`, the figures for the concentration for half-maximal inhibition (IC50) in assay [1] and in assay [2] were 84.8 nM and less than 10 nM, respectively.

For `Nn1c(CCCCN2CCN(c3nc4ccccc4c4c3CCCC4)CC2)nc2c(c1=O)CCCC2`, the IC50 in assay [1] and in assay [2] was more than 100 nM in each case.

As for `Nn1c(SCCCN2CCN(c3ccc4ccccc4n3)CC2)nc2sc3c(c2c1=O)CCNC3`, the concentration for half-maximal inhibition (IC50) in assay [1] was 100 nM; in assay [2], 5.2 nM.

`Cc1cccc2c(=O)n(N)c(CCCCN3CCN(c4ccc5ccccc5n4)CC3)nc12`: the 50% inhibitory concentration (IC50) was 15.6 nM in assay [1] and less than 10 nM in assay [2].

With `Nn1c(CCCCN2CCN(c3ccc4ccc(O)cc4n3)CC2)nc2c(c1=O)CCCC2`, the IC50 in assay [1] amounted to 55.2 nM; in assay [2], 46.6 nM.

Take `CC1CCc2c(nc(CCCCN3CCN(c4ccc5ccccc5n4)CC3)n(N)c2=O)C1` (centres undefined): the IC50 in assay [1] is 97.9 nM; in assay [2] it was less than 10 nM.

`Nn1c(CCCCN2CCN(c3ccc4ccccc4n3)CC2)nc2cccc(Cl)c2c1=O`: the results for the IC50 in assay [1] and in assay [2] were more than 100 nM and less than 10 nM, respectively.

Regarding `O=c1[nH]c(CCCCN2CCN(c3ccc4ccccc4n3)CC2)nc2c1CCCC2`, the values for the IC50 in assay [1] and in assay [2] were 24.6 nM and 6.2 nM, respectively.

Take `Cc1sc2nc(SCCCN3CCN(c4ccc5ccccc5n4)CC3)[nH]c(=O)c2c1C`: the IC50 in assay [1] and in assay [2] was more than 100 nM in each case.

As for `Nn1c(CCCCN2CCN(c3nc4ccccc4cc3O)CC2)nc2c(c1=O)CCCC2`, the IC50 turned out to be 52.6 nM in assay [1] and 96.4 nM in assay [2].

Take `Cc1ccc2nc(CCCCN3CCN(c4ccc5ccccc5n4)CC3)n(N)c(=O)c2c1`: the figures for the half-maximal inhibitory concentration (IC50) in assay [1] and in assay [2] were 45.6 nM and less than 10 nM, respectively.

Turning to `Nn1c(SCCCN2CCN(c3ccc4ccccc4n3)CC2)nc2ccccc2c1=O`, the half-maximal inhibitory concentration (IC50) in assay [1] came out at 69.9 nM; in assay [2], 24.4 nM.

In the case of `Cc1sc2nc(SCCCN3CCN(c4ccccn4)CC3)n(N)c(=O)c2c1C`, the concentration for half-maximal inhibition (IC50) in assay [1] was more than 100 nM; in assay [2] it was 4.2 nM.

Regarding `Nn1c(CCCCN2CCN(c3ccc4ccccc4n3)CC2)nc2cc(F)ccc2c1=O`, the IC50 in assay [1] is more than 100 nM; in assay [2], less than 10 nM.

For `Nn1c(CCCCN2CCN(c3ccc4ccccc4n3)CC2)nc2c(c1=O)CC(O)CC2` (centres undefined), the IC50 in assay [1] is 46.5 nM; in assay [2] it was less than 10 nM.

For the molecule `Nn1c(CCCCN2CCN(c3nc4ccccc4c4c3CCC4)CC2)nc2c(c1=O)CCCC2`, the IC50 in assay [1] is more than 100 nM; in assay [2], 62.3 nM.

Take `Nn1c(SCCCN2CCN(c3ccc4ccccc4n3)CC2)nc2cc([N+](=O)[O-])ccc2c1=O`: the IC50 in assay [1] was more than 100 nM; in assay [2] it was 1.3 nM.

Take `Cc1sc2nc(SCCCN3CCN(c4nc5ccccc5s4)CC3)n(N)c(=O)c2c1C`: the IC50 was 87.6 nM in assay [1] and 66.6 nM in assay [2].

Regarding `Cc1cccc2nc(CCCCN3CCN(c4ccc5ccccc5n4)CC3)n(N)c(=O)c12`, the 50% inhibitory concentration (IC50) in assay [1] was more than 100 nM; in assay [2], 13.5 nM.

On to `Cc1cc2ccccc2nc1N1CCN(CCCCc2nc3c(c(=O)n2N)CCCC3)CC1`, for which the IC50 in assay [1] was more than 100 nM; in assay [2], 96 nM.

For the molecule `Nn1c(CCCN2CCN(c3ccc4ccccc4n3)CC2)nc2c(c1=O)CCCC2`, the half-inhibitory concentration (IC50) in assay [1] was more than 100 nM; in assay [2] it was 90.4 nM.

On to `Nn1c(CCCCN2CCN(c3ccc4ccccc4n3)CC2)nc2ccc(F)cc2c1=O`, for which the values for the IC50 in assay [1] and in assay [2] were 99.4 nM and less than 10 nM, respectively.

As for `Nn1c(CCN2CCN(c3ccc4ccccc4n3)CC2)nc2c(c1=O)CCCC2`, the 50% inhibitory concentration (IC50) in assay [1] and in assay [2] was more than 100 nM each time.

For `Cc1sc2nc(SCCCN3CCN(c4ccc5c(n4)CCCC5)CC3)n(N)c(=O)c2c1C`, the values for the half-inhibitory concentration (IC50) in assay [1] and in assay [2] were more than 100 nM and 6.1 nM, respectively.

With `Nn1c(CCCCCN2CCN(c3ccc4ccccc4n3)CC2)nc2c(c1=O)CCCC2`, the half-inhibitory concentration (IC50) in assay [1] was more than 100 nM; in assay [2], 7.6 nM.

Take `CC1CCc2nc(CCCCN3CCN(c4ccc5ccccc5n4)CC3)n(N)c(=O)c2C1` (centres undefined): the IC50 in assay [1] is 48.3 nM; in assay [2], less than 10 nM.

For the molecule `Nn1c(CCCCN2CCN(c3ccc4ccccc4n3)CC2)nc2ccc(Cl)cc2c1=O`, the IC50 was more than 100 nM in assay [1] and less than 10 nM in assay [2].

`Nn1c(CCCCN2CCN(c3ccc4ccccc4n3)CC2)nc2cc(Cl)ccc2c1=O`: the 50% inhibitory concentration (IC50) is more than 100 nM in assay [1] and 18 nM in assay [2].

As to `Nn1c(SCCCN2CCN(c3ccc4ccccc4n3)CC2)nc2sc3c(c2c1=O)CCCC3`, the IC50 in assay [1] was 41.4 nM; in assay [2] it was less than 10 nM.

Turning to `Cc1c(N2CCN(CCCCc3nc4c(c(=O)n3N)CCCC4)CC2)nc2ccccc2c1C`, the half-inhibitory concentration (IC50) in assay [1] is more than 100 nM; in assay [2], 64.6 nM.

Consider `Cc1sc2nc(SCCCN3CCN(c4nc5ccccc5c5ccccc45)CC3)n(N)c(=O)c2c1C`, for which the IC50 in assay [1] was more than 100 nM; in assay [2], 55.4 nM.

Consider `Nn1c(CCCCN2CCN(c3ccc4ccccc4n3)CC2)nc2c(Cl)cccc2c1=O`, for which the IC50 in assay [1] is 83.1 nM; in assay [2], less than 10 nM.

The term IC50 denotes the concentration at which inhibition is half-maximal. Higher therefore signals lower potency.
